Experimental data as given in ChEMBL document CHEMBL1649163, “Surfactants, aromatic and isoprenoid compounds, and fatty acid biosynthesis inhibitors suppress Staphylococcus aureus production of toxic shock syndrome toxin 1” (2009).

Experiments:
Type in all cases: functional
Staphylococcus aureus [1] = assay: microbe, parasite or virus in culture; conditions: 24 h
Staphylococcus aureus [2] = tested on: Staphylococcus aureus
Staphylococcus aureus [3] = assay: Effect on growth in Staphylococcus aureus MN8 at 0.20 % after 24 hrs (reference value: 100%)
How it was run: (§1)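 Test-tube growth assay: 10 ml growth medium (brain heart infusion with 10% fetal bovine serum, MgCl2, L-glutamine) inoculated to 5 × 10^6 CFU/ml from a 24 h 37°C preculture. Compound diluted in medium, or dissolved in methanol with methanol-matched controls. After 24 h at 37°C with 5% CO2, OD600 and viable counts read. Growth given as % of CFU/ml of untreated controls in the same experiment.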

Staphylococcus aureus [4] = assay: microbe, parasite or virus in culture; conditions: 24 h; remark: listed apart in the source
Staphylococcus aureus [5] = assay: Effect on growth in Staphylococcus aureus MN8 at 2.00 mM after 24 hrs (reference value: 100%)
How it was run: as §1

Staphylococcus aureus [6] = assay: Effect on growth in Staphylococcus aureus MN8 at 1.00 mM after 24 hrs (reference value: 100%)
How it was run: as §1

Staphylococcus aureus [7] = assay: microbe, parasite or virus in culture; conditions: 24 h; remark: listed apart in the source
Staphylococcus aureus [8] = assay: microbe, parasite or virus in culture; conditions: 24 h; remark: listed apart in the source
Staphylococcus aureus [9] = assay: Effect on growth in Staphylococcus aureus MN8 at 0.75 mM after 24 hrs (reference value: 100%)
How it was run: as §1

Staphylococcus aureus [10] = assay: Effect on growth in Staphylococcus aureus MN8 at 6.40 mM after 24 hrs (reference value: 100%)
How it was run: as §1

Staphylococcus aureus [11] = assay: microbe, parasite or virus in culture; conditions: 24 h; remark: listed apart in the source
Staphylococcus aureus [12] = assay: Effect on growth in Staphylococcus aureus MN8 at 3.20 mM after 24 hrs (reference value: 100%)
How it was run: as §1

Staphylococcus aureus [13] = assay: microbe, parasite or virus in culture; conditions: 24 h; remark: listed apart in the source
Staphylococcus aureus [14] = assay: Effect on growth in Staphylococcus aureus FRI-1187 at 0.05 mM after 24 hrs (reference value: 100%)
How it was run: as §1

Staphylococcus aureus [15] = assay: microbe, parasite or virus in culture; conditions: 24 h; remark: listed apart in the source
Staphylococcus aureus [16] = assay: Effect on growth in Staphylococcus aureus FRI-1187 at 0.50 mM after 24 hrs (reference value: 100%)
How it was run: as §1

Staphylococcus aureus [17] = assay: Effect on growth in Staphylococcus aureus MN8 at 0.01 mM after 24 hrs (reference value: 100%)
How it was run: as §1

Staphylococcus aureus [18] = assay: Effect on growth in Staphylococcus aureus MN8 at 0.05 mM after 24 hrs (reference value: 100%)
How it was run: as §1

Staphylococcus aureus [19] = assay: microbe, parasite or virus in culture; conditions: 24 h; remark: listed apart in the source
Staphylococcus aureus [20] = tested on: Staphylococcus aureus; remark: listed apart in the source
Staphylococcus aureus [21] = assay: Effect on growth in Staphylococcus aureus MN8 at 0.10 % after 24 hrs (reference value: 100%)
How it was run: as §1

Staphylococcus aureus [22] = assay: Effect on growth in Staphylococcus aureus MN8 at 9.0 mM after 24 hrs (reference value: 100%)
How it was run: as §1

Staphylococcus aureus [23] = assay: microbe, parasite or virus in culture; conditions: 24 h; remark: listed apart in the source
Staphylococcus aureus [24] = tested on: Staphylococcus aureus; remark: listed apart in the source
Staphylococcus aureus [25] = assay: Effect on growth in Staphylococcus aureus MN8 at 0.50 % after 24 hrs (reference value: 100%)
How it was run: as §1

Staphylococcus aureus [26] = assay: microbe, parasite or virus in culture; conditions: 24 h; remark: listed apart in the source
Staphylococcus aureus [27] = assay: Effect on growth in Staphylococcus aureus MN8 at 10.7 mM after 24 hrs (reference value: 100%)
How it was run: as §1

Staphylococcus aureus [28] = assay: Effect on growth in Staphylococcus aureus FRI-1187 at 1.50 mM after 24 hrs (reference value: 100%)
How it was run: as §1

Staphylococcus aureus [29] = assay: Effect on growth in Staphylococcus aureus FRI-1187 at 3.00 mM after 24 hrs (reference value: 100%)
How it was run: as §1

Staphylococcus aureus [30] = assay: microbe, parasite or virus in culture; conditions: 24 h; remark: listed apart in the source
Staphylococcus aureus [31] = assay: microbe, parasite or virus in culture; conditions: 24 h; remark: listed apart in the source
Staphylococcus aureus [32] = assay: Effect on growth in Staphylococcus aureus MN8 at 0.65 mM after 24 hrs (reference value: 100%)
How it was run: as §1

Staphylococcus aureus [33] = assay: microbe, parasite or virus in culture; conditions: 24 h; remark: listed apart in the source
Staphylococcus aureus [34] = assay: microbe, parasite or virus in culture; conditions: 24 h; remark: listed apart in the source
Staphylococcus aureus [35] = assay: Effect on growth in Staphylococcus aureus MN8 at 6.50 mM after 24 hrs (reference value: 100%)
How it was run: as §1

Staphylococcus aureus [36] = assay: microbe, parasite or virus in culture; conditions: 24 h; remark: listed apart in the source
Staphylococcus aureus [37] = assay: Effect on growth in Staphylococcus aureus MN8 at 120.00 mM after 24 hrs (reference value: 100%)
How it was run: as §1

Staphylococcus aureus [38] = assay: Effect on growth in Staphylococcus aureus MN8 at 80.00 mM after 24 hrs (reference value: 100%)
How it was run: as §1

Staphylococcus aureus [39] = assay: microbe, parasite or virus in culture; conditions: 24 h; remark: listed apart in the source
Staphylococcus aureus [40] = assay: Effect on growth in Staphylococcus aureus MN8 at 37.50 mM after 24 hrs (reference value: 100%)
How it was run: as §1

Staphylococcus aureus [41] = assay: microbe, parasite or virus in culture; conditions: 24 h; remark: listed apart in the source
Staphylococcus aureus [42] = assay: microbe, parasite or virus in culture; conditions: 24 h; remark: listed apart in the source
Staphylococcus aureus [43] = assay: Effect on growth in Staphylococcus aureus MN8 at 7.50 mM after 24 hrs (reference value: 100%)
How it was run: as §1

## CCCCCCCCCCCCN(CCC(=O)O)CCC(=O)O [SODIUM LAURIMINODIPROPIONIC ACID]
Staphylococcus aureus [1]
  inhibition at 2200 µM: 1%

## Nc1ccc(C(=O)O)cc1 [AMINOBENZOIC ACID]
Staphylococcus aureus [2]
  inhibition (INH): 8.6%
Staphylococcus aureus [3]
  Activity: 11.8%

## Oc1ccc(Cc2ccccc2)cc1
Staphylococcus aureus [4]
  inhibition at 2000 µM: 77.2%
Staphylococcus aureus [5]
  Activity: 37.1%
Staphylococcus aureus [6]
  Activity: 70.2%
Staphylococcus aureus [7]
  inhibition at 1000 µM: 91%

## C=CC(C)(O)CCC=C(C)C (stereo unspecified) [LINALOOL]
Staphylococcus aureus [8]
  inhibition at 750 µM: 12.2%
Staphylococcus aureus [9]
  Activity: 121.6%

## CC1CCC(C(C)C)C(O)C1 (stereo unspecified) [MENTHOL]
Staphylococcus aureus [10]
  Activity: 32.2%
Staphylococcus aureus [11]
  inhibition at 3200 µM: 24.4%
Staphylococcus aureus [12]
  Activity: 119.5%
Staphylococcus aureus [13]
  inhibition at 6400 µM: 1.8%

## Oc1cc(Cl)ccc1Oc1ccc(Cl)cc1Cl [TRICLOSAN]
Staphylococcus aureus [14]
  Activity: 136.4%
Staphylococcus aureus [15]
  inhibition at 50 µM: 9.9%
Staphylococcus aureus [16]
  Activity: 35.5%
Staphylococcus aureus [17]
  Activity: 5.6%
Staphylococcus aureus [18]
  Activity: 0%
Staphylococcus aureus [19]
  inhibition at 500 µM: 3.7%

## O=C(O)c1ccccc1O [SALICYLIC ACID]
Staphylococcus aureus [20]
  inhibition (INH): 26.3%
Staphylococcus aureus [21]
  Activity: 31%

## CCCCCCCCCCCCOCCOCCOCCO
Staphylococcus aureus [22]
  Activity: 7.3%
Staphylococcus aureus [23]
  inhibition at 9000 µM: 1%

## CC(=O)N[C@@H](Cc1ccc(O)cc1)C(=O)O [ACETYL TYROSINE]
Staphylococcus aureus [24]
  inhibition (INH): 47.1%
Staphylococcus aureus [20]
  inhibition (INH): 71.5%
Staphylococcus aureus [21]
  Activity: 47.5%
Staphylococcus aureus [25]
  Activity: 19.9%

## CCCCCCCCCCCC(=O)NCCOC(=O)C(CC(=O)[O-])S(=O)(=O)[O-].[Na+].[Na+] (stereo unspecified) [DISODIUM LAURAMIDO MEA]
Staphylococcus aureus [26]
  inhibition at 10700 µM: 0.4%
Staphylococcus aureus [27]
  Activity: 29.4%

## Oc1c(Cl)cc(Cl)c(Cl)c1Cc1c(O)c(Cl)cc(Cl)c1Cl [HEXACHLOROPHENE]
Staphylococcus aureus [28]
  Activity: 75%
Staphylococcus aureus [29]
  Activity: 35.2%
Staphylococcus aureus [4]
  inhibition at 2000 µM: 19.6%
Staphylococcus aureus [5]
  Activity: 123.7%
Staphylococcus aureus [30]
  inhibition at 3000 µM: 63.5%
Staphylococcus aureus [6]
  Activity: 143.81%
Staphylococcus aureus [31]
  inhibition at 1500 µM: 74.3%
Staphylococcus aureus [7]
  inhibition at 1000 µM: 48.1%

## CC1=CCC(O)(C(C)C)CC1 (stereo unspecified) [TERPINEOL]
Staphylococcus aureus [32]
  Activity: 112.7%
Staphylococcus aureus [33]
  inhibition at 6500 µM: 12.4%
Staphylococcus aureus [34]
  inhibition at 650 µM: 82.3%
Staphylococcus aureus [35]
  Activity: 90.5%

## C/C=C/C/C=C/CCC(=O)[C@H]1O[C@H]1C(N)=O [CERULENIN]
Staphylococcus aureus [36]
  inhibition at 120000 µM: 10.7%
Staphylococcus aureus [37]
  Activity: 50%
Staphylococcus aureus [38]
  Activity: 235.1%
Staphylococcus aureus [39]
  inhibition at 80000 µM: 8.4%

## COC(=O)c1ccc(O)cc1 [METHYLPARABEN]
Staphylococcus aureus [20]
  inhibition (INH): 20.7%
Staphylococcus aureus [21]
  Activity: 21.4%

## CC1(O)CCC(C(C)(C)O)CC1 (stereo unspecified) [TERPIN]
Staphylococcus aureus [40]
  Activity: 118.7%
Staphylococcus aureus [41]
  inhibition at 7500 µM: 77.9%
Staphylococcus aureus [42]
  inhibition at 37500 µM: 23.8%
Staphylococcus aureus [43]
  Activity: 124.7%
